{"data": "Results collected from several papers", "target": "STE20/SPS1-related proline-alanine-rich protein kinase (STK39, Homo sapiens, UniProt Q9UEW8)", "note": "Lines come from different studies, so protocols differ."}
{"Compound": "O=C(Nc1c[nH]nc1C(=O)NC1CCNCC1)c1cc(F)cc(F)c1", "test": "binding, competition with immobilised ligand", "conditions": "1 µM", "remaining binding [%]": 67}
{"Compound": "CCCOc1ccc([C@@H]2[C@@H](C(=O)O)[C@H](c3ccc4c(c3)OCO4)CN2CC(=O)Nc2c(CC)cccc2CC)cc1", "test": "cell-free assay, competition with immobilised ligand", "conditions": "1 µM", "remaining binding [%]": 78}
{"Compound": "CN(c1nccc(-c2cnn3ncccc23)n1)C1CC1", "test": "binding", "conditions": "1 µM", "remaining binding [%]": 100}
{"Compound": "N#CC1(c2ccccn2)CCN(Cc2cc(C(=O)N3CCCC3)c(=O)n3ccccc23)CC1", "test": "cell-free assay, competition with immobilised ligand", "conditions": "1 µM", "remaining binding [%]": 75}
{"Compound": "C[C@@H](c1ccc(-n2cnc3c(N)ncnc32)cc1)N1CCc2nn(C)c(Cc3ccccc3)c2C1=O", "test": "binding, competition with immobilised ligand", "conditions": "0.1 µM", "remaining binding [%]": 84}
{"Compound": "CN(C)c1nccc(-c2cnn3ncccc23)n1", "test": "binding", "conditions": "1 µM", "remaining binding [%]": 28}
{"Compound": "O=C1NC(c2ccccn2)Sc2ccccc21 (stereo not drawn)", "test": "cell-free assay, competition with immobilised ligand", "conditions": "1 µM", "remaining binding [%]": 89}
{"Compound": "COc1cnc(Nc2cccc(S(N)(=O)=O)c2)nc1N1CCN(c2ccccc2)C(=O)C1", "test": "binding, competition with immobilised ligand", "conditions": "1 µM", "remaining binding [%]": 99}
{"Compound": "O=C(c1ccc(Nc2ncc(Cl)c(-c3ccc(Cl)s3)n2)cc1)N1CCC(N2CCCC2)CC1", "test": "binding, competition with immobilised ligand", "conditions": "1 µM", "remaining binding [%]": 48}
{"Compound": "CS(=O)(=O)NCC[C@H](NC(=O)c1cncc2c1cnn2-c1ccc(F)cc1)c1ccnc(S(C)(=O)=O)c1", "test": "cell-free assay, competition with immobilised ligand", "conditions": "1 µM", "remaining binding [%]": 80}
{"Compound": "FC(F)(F)Oc1cccc(-c2cnc3ccc(-c4ccncc4)nn23)c1", "test": "binding, competition with immobilised ligand", "conditions": "5 µM", "remaining binding [%]": 83}
{"Compound": "Cn1nc(C(F)(F)F)cc1-c1cnc(N2CCc3cc(S(=O)(=O)Nc4c(F)cc(Cl)cc4F)cc(N4CCCC4=O)c32)nc1", "test": "cell-free assay, competition with immobilised ligand", "conditions": "1 µM", "remaining binding [%]": 91}
{"Compound": "CN(CCCC(F)(F)F)c1nccc(-c2cnn3ncccc23)n1", "test": "binding", "conditions": "1 µM", "remaining binding [%]": 82}
{"Compound": "O=C(c1ccc(Nc2nccc(-c3cc4ccccc4s3)n2)cc1)N1CCC(N2CCCC2)CC1", "test": "binding, competition with immobilised ligand", "conditions": "1 µM", "remaining binding [%]": 85}
{"Compound": "c1cncc(-c2cccc(Nc3nccc(NC4CCCCC4)n3)c2)c1", "test": "binding, competition with immobilised ligand", "conditions": "10 µM", "remaining binding [%]": 97}
{"Compound": "Cc1cnn2ncc(-c3ccnc(N(C)C)n3)c2c1", "test": "binding", "conditions": "1 µM", "remaining binding [%]": 100}
{"Compound": "FC(F)(F)c1ccc2c(c1)nc(-c1cccnc1)n2C1CC1", "test": "cell-free assay, competition with immobilised ligand", "conditions": "1 µM", "remaining binding [%]": 100}
{"Compound": "C[C@@H]1CCN(c2nccc(-c3cnn4ncccc34)n2)C1", "test": "binding", "conditions": "1 µM", "remaining binding [%]": 59}
{"Compound": "COc1ncc2cc3ccccc3nc2c1C#N", "test": "cell-free assay, competition with immobilised ligand", "conditions": "5 µM", "remaining binding [%]": 100}
{"Compound": "CN(C)c1ncc(F)c(-c2cnn3ncccc23)n1", "test": "binding", "conditions": "1 µM", "remaining binding [%]": 74}
{"Compound": "O=C(NCCCN1CCOCC1)c1ccc(Nc2ncc(Cl)c(-c3ccc(Cl)s3)n2)cc1", "test": "binding, competition with immobilised ligand", "conditions": "1 µM", "remaining binding [%]": 54}
